Laboratory results published in ChEMBL document CHEMBL1156280, “Design and synthesis of boron-containing PDE4 inhibitors using soft-drug strategy for potential dermatologic anti-inflammatory application” (Bioorg Med Chem Lett, 2010).

Legend:
THP-1 [1] = test: Antiinflammatory activity in human THP1 cells assessed as inhibition of TNFalpha release; type: functional, cell-based
Plasma [2] = test: Metabolic stability in CD1 mouse plasma assessed as change in ester; type: ADME, cell-free
In short: (§1)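 Compounds at 5 µM final in female CD-1 mouse plasma (K2EDTA) or PBS pH 7.4, 37 °C with mild shaking for 1 h. A time-0 plate was held on ice. Reactions were quenched with internal standard in acetonitrile or methanol, then centrifuged, and the supernatant was analysed by LC/MS/MS for loss of ester and appearance of the corresponding acid. Triplicates, values are means.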

THP-1 [3] = test: Antiinflammatory activity in human THP1 cells assessed as inhibition of IL2 release; type: functional, cell-based
[4] = Cmax in CD1 mouse at 100 mg/kg, po; type: ADME, organism-based; parameters: dose 100 mg/kg, route oral; conditions: in vivo
In short: (§2)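 Non-fasted CD-1 mice (n = 3 per group) received a single 100 mg/kg dose sc or po as a suspension in 1% carboxymethylcellulose. Plasma ester and its acid metabolite were followed over 6 h. Parameters came from a non-compartmental model, with bioavailability referenced to iv set at 100%.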

THP-1 [5] = test: Antiinflammatory activity in human THP1 cells assessed as inhibition of IFN-gamma release; type: functional, cell-based
[6] = Tmax in CD1 mouse at 100 mg/kg, po; type: ADME, organism-based; parameters: dose 100 mg/kg, route oral; conditions: in vivo; in short: as §2
[7] = Cmax in CD1 mouse at 100 mg/kg, sc; type: ADME, organism-based; parameters: dose 100 mg/kg, route subcutaneous; conditions: in vivo; in short: as §2
Mus musculus [8] = test: Bioavailability in CD1 mouse at 25 mg/kg, iv; type: ADME, organism-based; conditions: in vivo
In short: (§3)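 A single 25 mg/kg iv dose in 1-methyl-2-pyrrolidone/propylene glycol/PEG-400 (10:40:50, v/v/v) was given to non-fasted CD-1 mice, n = 3. Plasma ester and acid were measured over 6 h. Non-compartmental analysis gave the PK parameters, and iv bioavailability was taken as 100%.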

Mus musculus [9] = test: Antiinflammatory activity in mouse assessed as inhibition of phorbol ester-induced ear edema at 1 mg/ear; type: functional
[10] = Cmax in CD1 mouse at 25 mg/kg, iv; type: ADME, organism-based; parameters: dose 25 mg/kg, route intravenous; conditions: in vivo; in short: as §3
[11] = Oral bioavailability in CD1 mouse at 100 mg/kg; type: ADME, organism-based; conditions: in vivo; in short: as §2
[12] = AUC in CD1 mouse at 100 mg/kg, sc; type: ADME, organism-based; parameters: dose 100 mg/kg, route subcutaneous; conditions: plasma; in short: as §2
[13] = Tmax in CD1 mouse at 100 mg/kg, sc; type: ADME, organism-based; parameters: dose 100 mg/kg, route subcutaneous; conditions: in vivo; in short: as §2
[14] = Inhibition of PDE4
[15] = Bioavailability in CD1 mouse at 100 mg/kg, sc; type: ADME, organism-based; conditions: in vivo; in short: as §2
[16] = Half life in CD1 mouse at 25 mg/kg, iv; type: ADME, organism-based; parameters: dose 25 mg/kg, route intravenous; conditions: in vivo; in short: as §3
THP-1 [17] = test: Antiinflammatory activity in human THP1 cells assessed as inhibition of IL5 release; type: functional, cell-based
THP-1 [18] = test: Antiinflammatory activity in human THP1 cells assessed as inhibition of IL10 release; type: functional, cell-based
[19] = AUC in CD1 mouse at 100 mg/kg, po; type: ADME, organism-based; parameters: dose 100 mg/kg, route oral; conditions: plasma; in short: as §2
[20] = Chemical stability in phosphate buffer of pH 7.4 assessed as change in ester; type: physicochemical; conditions: read-out: Activity; in short: as §1
Plasma [21] = test: Metabolic stability in CD1 mouse plasma assessed as change in formation of acid; type: ADME, cell-free; in short: as §1
[22] = Chemical stability in phosphate buffer of pH 7.4 assessed as formation of acid; type: physicochemical; in short: as §1
[23] = Inhibition of PDE4 at 10 uM
Mus musculus [24] = test: Antiinflammatory activity in mouse assessed as inhibition of phorbol ester-induced ear edema at 3 mg/ear; type: functional

CCOC(=O)c1ccc(Oc2ccc3c(c2)COB3O)nc1
IC50 (THP-1 [1]): 200 nM
Activity (Plasma [2]): -72.5%
IC50 (THP-1 [3]): 100 nM
Cmax [4]: 4390 ng/mL
IC50 (THP-1 [5]): 100 nM
Tmax [6]: 15 min
Cmax [7]: 12700 ng/mL
F (Mus musculus [8]): 100%
inhibition (INH) (Mus musculus [9]): 59%
Cmax [10]: 12500 ng/mL
bioavailability [11]: 10.8%
AUC [12]: 14500 ng·h/mL
Tmax [13]: 30 min
IC50 [14]: 47 nM
bioavailability [15]: 97.8%
half-life [16]: 61.8 min
IC50 (THP-1 [17]): 200 nM
IC50 (THP-1 [18]): 460 nM
AUC [19]: 1660 ng·h/mL
percent change in ester [20]: -2.4%

N#Cc1ccc(Oc2ccc3c(c2)COB3O)cc1 [CRISABOROLE]
IC50 [14]: 490 nM

COC(=O)c1ccc(Oc2ccc3c(c2)COB3O)nc1
Activity (Plasma [2]): -42.4%
Activity (Plasma [21]): 31.6%
IC50 [14]: 84 nM
percent change in ester [20]: -9.8%
Activity [22]: 0.4%

CCCOC(=O)c1ccc(Oc2ccc3c(c2)COB3O)nc1
Activity (Plasma [2]): -92.5%
Activity (Plasma [21]): 79.8%
IC50 [14]: 130 nM
percent change in ester [20]: -13.6%
Activity [22]: 0.5%

O=C(O)c1ccc(Oc2ccc3c(c2)COB3O)cc1
IC50 [14]: 6420 nM

CCCOC(=O)c1ccc(Oc2ccc3c(c2)COB3O)cc1
Activity (Plasma [2]): -94.9%
Activity (Plasma [21]): 58.8%
IC50 [14]: 763 nM
percent change in ester [20]: -8.8%

O=C(O)c1ccc(Oc2ccc3c(c2)COB3O)nc1
IC50 (THP-1 [1]): > 10000 nM
IC50 (THP-1 [3]): > 10000 nM
IC50 (THP-1 [5]): > 10000 nM
inhibition [23]: 5%
IC50 (THP-1 [17]): > 10000 nM
IC50 (THP-1 [18]): > 10000 nM

CCOC(=O)c1ccc(Oc2ccc3c(c2)COB3O)cc1
Activity (Plasma [2]): -76.2%
Activity (Plasma [21]): 53.6%
IC50 [14]: 219 nM
percent change in ester [20]: -3.2%

COC(=O)c1ccc(Oc2ccc3c(c2)COB3O)cc1
Activity (Plasma [2]): -43.6%
Activity (Plasma [21]): 29.4%
IC50 [14]: 287 nM
percent change in ester [20]: -8.9%

CC(C)OC(=O)c1ccc(Oc2ccc3c(c2)COB3O)cc1
Activity (Plasma [2]): -58.9%
Activity (Plasma [21]): 27.6%
IC50 [14]: 130 nM
percent change in ester [20]: -10.6%

COc1ccc(C2CNC(=O)C2)cc1OC1CCCC1 (stereo not drawn) [ROLIPRAM]
inhibition (INH) (Mus musculus [9]): 6%
inhibition (INH) (Mus musculus [24]): 53%

CCCCOC(=O)c1ccc(Oc2ccc3c(c2)COB3O)nc1
Activity (Plasma [2]): -98%
Activity (Plasma [21]): 76.6%
IC50 [14]: 94.5 nM
percent change in ester [20]: -8.9%
Activity [22]: 0.4%

N#Cc1ccc(Oc2ccc3c(c2)COB3O)nc1
IC50 [14]: 180 nM

CC(C)OC(=O)c1ccc(Oc2ccc3c(c2)COB3O)nc1
Activity (Plasma [2]): -60.5%
Activity (Plasma [21]): 36.4%
IC50 [14]: 113 nM
percent change in ester [20]: 2.4%
Activity [22]: 1.4%

C[C@@H]1C[C@H]2[C@@H]3CCC4=CC(=O)C=C[C@]4(C)[C@@]3(F)[C@@H](O)C[C@]2(C)[C@@]1(O)C(=O)CO [DEXAMETHASONE]
inhibition (INH) (Mus musculus [9]): 68%
